Data on 18 compounds can be found in ChEMBL document CHEMBL4680134, “Structural optimization of natural product nordihydroguaretic acid to discover novel analogues as AcrB inhibitors” (Eur J Med Chem, 2020).

Data set [1] can be described thus: Growth inhibition of Escherichia coli BW25113 expressing AcrB at 512 ug/ml after 18 hrs by broth microdilution assay. The note with it: dose 512 µg/ml. The method in brief: (§1)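 MIC determined by 96-well broth microdilution in E. coli BW25113 expressing AcrB ((+)AcrB) and an isogenic acrB-deleted strain ((-)AcrB). Used to set the compound concentrations for synergy testing that produce no direct antibacterial effect.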

Data set [2] can be described thus: Growth inhibition of Escherichia coli harboring AcrB deletion mutant at 64 ug/ml after 18 hrs by broth microdilution assay. The note with it: dose 64 µg/ml. The method in brief: as §1
Background: In broth dilution the organism is exposed to a series of concentrations in liquid medium.

In the case of `Oc1ccc(CCCCc2ccc(-c3ccccc3)cc2)cc1O`, the “growth inhibition (GI)” value in data set [1] and in data set [2] was “Non-Toxic” each time.

Consider `Oc1ccc(CCCCc2ccncc2)cc1O`, for which the “growth inhibition (GI)” value in data set [1] and in data set [2] was “Non-Toxic” throughout.

With `Cn1cc(CCCCc2ccc(O)c(O)c2)c2ccccc21`, the “growth inhibition (GI)” value in data set [1] and in data set [2] was “Non-Toxic” throughout.

On to `CC(C)(C)c1ccc(C(=O)NCCc2ccc(O)c(O)c2)cc1`, for which the “growth inhibition (GI)” value in data set [1] and in data set [2] was “Non-Toxic” in each case.

For the compound `Oc1ccc(CCCC(c2ccccc2)c2ccccc2)cc1O`, the “growth inhibition (GI)” value in data set [1] and in data set [2] was “Non-Toxic” throughout.

In the case of `Oc1ccc2cc(CCCCc3ccc(O)c(O)c3)ccc2c1`, the “growth inhibition (GI)” value in data set [1] and in data set [2] was “Non-Toxic” throughout.

As for `Oc1ccc(CCCCc2ccc(F)cc2)cc1O`, the “growth inhibition (GI)” value in data set [1] and in data set [2] was “Non-Toxic” in each case.

In the case of `CC(C)CCn1cc(CCCCc2ccc(O)c(O)c2)c2ccccc21`, the “growth inhibition (GI)” value in data set [1] and in data set [2] was “Non-Toxic” in each case.

Take `Nc1ccc(CCCCc2ccc(O)c(O)c2)cc1`: the “growth inhibition (GI)” value in data set [1] and in data set [2] was “Non-Toxic” each time.

For the compound `Cc1ccc(CCCCc2ccc(O)c(O)c2)cc1`, the “growth inhibition (GI)” value in data set [1] and in data set [2] was “Non-Toxic” throughout.

For `Oc1ccc(CCCCc2cccc3ccccc23)cc1O`, the “growth inhibition (GI)” value in data set [1] and in data set [2] was “Non-Toxic” in each case.

For the compound `Oc1ccc(CCCCc2ccco2)cc1O`, the “growth inhibition (GI)” value in data set [1] and in data set [2] was “Non-Toxic” each time.

Regarding `CC(C)c1ccc(CCCCc2ccc(O)c(O)c2)cc1`, the “growth inhibition (GI)” value in data set [1] and in data set [2] was “Non-Toxic” throughout.

Regarding `Oc1ccc(CCCCc2ccccc2)cc1O`, the “growth inhibition (GI)” value in data set [1] and in data set [2] was “Non-Toxic” throughout.

Turning to `Oc1ccc(CCCCc2ccccn2)cc1O`, the “growth inhibition (GI)” value in data set [1] and in data set [2] was “Non-Toxic” throughout.

As for `Oc1ccc(CCCCc2c3ccccc3cc3ccccc23)cc1O`, the “growth inhibition (GI)” value in data set [1] and in data set [2] was “Non-Toxic” in each case.

For the compound `Oc1ccc(CCCCc2ccc(O)c(O)c2)cc1`, the “growth inhibition (GI)” value in data set [1] and in data set [2] was “Non-Toxic” each time.

On to `CC(C)(C)c1ccc(CCCCc2ccc(O)c(O)c2)cc1`, for which the “growth inhibition (GI)” value in data set [1] and in data set [2] was “Non-Toxic” each time.
